Reference: ChEMBL document CHEMBL1129630, “Synthesis and structure-activity relationships of retinoid X receptor selective diaryl sulfide analogs of retinoic acid” (J Med Chem, 1996)

How the values were obtained:
[1] = target: T1, Retinoic acid receptor alpha (Homo sapiens, UniProt P10276); test: Transcriptional activation of Retinoic acid receptor RAR alpha;NA=not active; set-up: species or system Cercopithecidae
T1 sequence (P10276 whole entry): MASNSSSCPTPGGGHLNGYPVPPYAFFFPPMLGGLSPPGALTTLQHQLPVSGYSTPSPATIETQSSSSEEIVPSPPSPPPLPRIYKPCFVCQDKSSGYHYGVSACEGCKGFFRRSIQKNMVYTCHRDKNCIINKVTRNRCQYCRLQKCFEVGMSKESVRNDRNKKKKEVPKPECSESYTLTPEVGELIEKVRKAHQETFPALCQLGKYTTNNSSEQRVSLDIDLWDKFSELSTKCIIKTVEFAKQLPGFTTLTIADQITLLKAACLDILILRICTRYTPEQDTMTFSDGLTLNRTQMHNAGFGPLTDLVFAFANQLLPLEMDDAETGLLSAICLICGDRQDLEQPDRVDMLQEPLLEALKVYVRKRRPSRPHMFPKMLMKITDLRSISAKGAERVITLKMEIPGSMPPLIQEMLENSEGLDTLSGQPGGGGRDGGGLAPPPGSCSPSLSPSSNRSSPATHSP
Method in brief: (§1)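 CV-1 cells transiently cotransfected with the receptor construct and a reporter gene, with induced transcription measured. Activity is normalized to all-trans RA. EC50 is the concentration giving 50% of maximal observed response, from a single experiment in triplicate.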

[2] = target: T2, Retinoic acid receptor RXR-alpha (Mus musculus, UniProt P28700); test: Dissociation constant for binding to Retinoid X receptor alpha
T2 sequence (P28700 whole entry): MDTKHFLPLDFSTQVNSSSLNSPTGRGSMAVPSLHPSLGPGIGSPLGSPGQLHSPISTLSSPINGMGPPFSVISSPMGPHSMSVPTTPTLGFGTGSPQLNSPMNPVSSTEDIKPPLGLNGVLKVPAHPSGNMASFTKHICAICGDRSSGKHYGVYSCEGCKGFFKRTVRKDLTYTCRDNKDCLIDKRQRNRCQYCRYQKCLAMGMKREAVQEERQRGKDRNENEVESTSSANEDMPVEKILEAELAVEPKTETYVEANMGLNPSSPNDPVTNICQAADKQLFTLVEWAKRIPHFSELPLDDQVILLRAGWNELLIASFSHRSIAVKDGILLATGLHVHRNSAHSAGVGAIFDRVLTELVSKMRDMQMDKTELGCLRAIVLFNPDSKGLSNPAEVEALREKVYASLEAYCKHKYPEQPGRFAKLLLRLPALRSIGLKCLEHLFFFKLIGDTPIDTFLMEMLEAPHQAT

[3] = target: T3, Retinoic acid receptor gamma (Homo sapiens, UniProt P13631); test: Transcriptional activation of Retinoic acid receptor RAR gamma;NA=not active; set-up: species or system Cercopithecidae; method in brief: as §1
T3 sequence (P13631 whole entry): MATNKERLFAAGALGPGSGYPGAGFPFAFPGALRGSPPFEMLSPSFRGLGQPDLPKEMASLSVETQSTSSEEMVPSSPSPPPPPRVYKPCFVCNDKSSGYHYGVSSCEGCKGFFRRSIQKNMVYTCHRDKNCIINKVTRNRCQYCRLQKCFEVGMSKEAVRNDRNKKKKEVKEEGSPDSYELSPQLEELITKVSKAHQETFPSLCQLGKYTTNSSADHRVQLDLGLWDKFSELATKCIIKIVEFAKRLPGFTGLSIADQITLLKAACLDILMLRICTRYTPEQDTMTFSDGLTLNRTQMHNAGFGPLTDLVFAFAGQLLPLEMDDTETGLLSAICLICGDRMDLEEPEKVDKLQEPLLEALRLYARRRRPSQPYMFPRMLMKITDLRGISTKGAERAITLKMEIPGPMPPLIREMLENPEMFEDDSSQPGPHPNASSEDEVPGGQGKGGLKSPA

[4] = target: T4, Retinoic acid receptor RXR-beta (Homo sapiens, UniProt P28702); test: Transcriptional activation of Retinoid X receptor RXR beta; set-up: species or system Cercopithecidae
T4 sequence (P28702 whole entry): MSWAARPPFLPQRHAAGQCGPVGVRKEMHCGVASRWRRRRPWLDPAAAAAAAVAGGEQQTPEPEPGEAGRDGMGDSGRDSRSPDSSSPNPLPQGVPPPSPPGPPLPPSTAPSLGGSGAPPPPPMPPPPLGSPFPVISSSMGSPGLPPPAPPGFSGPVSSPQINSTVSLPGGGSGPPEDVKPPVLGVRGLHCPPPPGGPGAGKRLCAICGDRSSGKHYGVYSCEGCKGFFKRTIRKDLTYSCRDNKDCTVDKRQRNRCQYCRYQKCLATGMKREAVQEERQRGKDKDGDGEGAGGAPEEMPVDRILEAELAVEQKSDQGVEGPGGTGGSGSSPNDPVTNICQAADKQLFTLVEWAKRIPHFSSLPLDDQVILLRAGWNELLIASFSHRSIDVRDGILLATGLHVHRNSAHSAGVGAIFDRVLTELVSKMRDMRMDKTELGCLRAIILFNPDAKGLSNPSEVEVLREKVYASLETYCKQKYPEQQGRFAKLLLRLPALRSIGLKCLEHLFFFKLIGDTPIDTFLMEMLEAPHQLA
Method in brief: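 CV-1 cells transiently cotransfected with the receptor construct and a reporter gene, with induced transcription measured. Activity is normalized to all-trans RA.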

[5] = target: T5, Retinoic acid receptor beta (Mus musculus, UniProt P22605); test: Dissociation constant for binding to Retinoic acid receptor beta
T5 sequence (P22605 whole entry): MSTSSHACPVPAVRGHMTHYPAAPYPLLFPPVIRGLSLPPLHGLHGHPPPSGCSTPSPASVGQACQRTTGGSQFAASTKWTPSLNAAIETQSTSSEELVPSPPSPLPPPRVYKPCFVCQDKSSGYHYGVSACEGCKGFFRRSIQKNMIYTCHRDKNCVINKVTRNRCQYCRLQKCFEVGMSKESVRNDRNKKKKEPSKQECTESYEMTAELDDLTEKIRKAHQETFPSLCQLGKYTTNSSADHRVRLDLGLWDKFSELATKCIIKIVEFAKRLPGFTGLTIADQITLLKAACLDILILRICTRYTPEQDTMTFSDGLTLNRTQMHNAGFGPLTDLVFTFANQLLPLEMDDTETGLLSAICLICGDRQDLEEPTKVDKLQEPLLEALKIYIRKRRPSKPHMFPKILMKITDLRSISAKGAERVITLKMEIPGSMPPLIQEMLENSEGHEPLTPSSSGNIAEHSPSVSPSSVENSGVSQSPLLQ
Method in brief: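 Competitive binding assays against each receptor subtype, with Kd values taken from competition.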

Row | Compound | EC50 [1] | Kd [2] [µM] | EC50 [3] | EC50 [4] [µM] | Kd [5] [µM]
1 | Cc1cc2c(cc1Sc1ccc(C(=O)O)cn1)C(C)(C)CCC2(C)C | Not Active | 0.032 | Not Active | – | –
2 | Cc1cc2c(cc1Sc1ncc(C(=O)O)s1)C(C)(C)CCC2(C)C | Not Active | 1 | Not Active | 1.3 | 1
3 | Cc1cc2c(cc1S(=O)(=O)c1ccc(C(=O)O)cc1)C(C)(C)CCC2(C)C | Not Active | 2.52 | Not Active | – | > 10
4 | CC1(C)CCC(C)(C)c2cc(Sc3ccc(C(=O)O)cc3)ccc21 | Not Active | 3.87 | – | – | 4.24

Second part, the molecule after the results:

Row | EC50 [1] | Kd [2] [µM] | EC50 [3] | EC50 [4] [µM] | Kd [5] [µM] | Compound
5 | Not Active | 0.296 | – | 0.3 | > 10 | Cc1cc2c(cc1Sc1ccc(C(=O)O)cc1)C(C)(C)CCC2(C)C
6 | Not Active | > 10 | Not Active | 3 | > 10 | Cc1cc2c(cc1[S+]([O-])c1ccc(C(=O)O)cc1)C(C)(C)CCC2(C)C (centres undefined)
